# Data taken from ChEMBL document CHEMBL1156262, “Substituted benzothiophene or benzofuran derivatives as a novel class of bone morphogenetic protein-2 up-regulators: synthesis, structure-activity relationships, and preventive bone loss efficacies in senescence accelerated mice (SAMP6) and ovariectomized rats” (J Med Chem, 2010).
# Active and inactive are the calls of the source. The rule behind the calls is not given here.
# Assays:
# Mus musculus [1] = test: Induction of BMP2 expression in SAMP6 mouse osteoblast at 10 mg/kg/day, po after 3 months by immunohistochemical analysis; format: functional, organism-based
# Summary of the method: (§1)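 SAMP6 mice, 5 months old, male and female, n = 5 per group (3 male, 2 female). Dosed by gavage with compound suspended in 0.5% methylcellulose daily for 3 months; the vehicle group received methylcellulose only. Proximal third of the left femur fixed in 4% neutral paraformaldehyde for 24 h, decalcified in 10% EDTA at 4 °C for 4 weeks, then frozen-sectioned at 5 μm. Stained with rabbit polyclonal anti-BMP-2 and an alkaline phosphatase secondary. BMP-2-positive area was taken as a percentage of bone tissue area, averaged over five fields below the epiphyseal plate.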
# Mus musculus [2] = test: Induction of BMP2 expression in SAMP6 mouse cartilage cells at 30 mg/kg/day, po after 3 months by immunohistochemical analysis; format: functional, organism-based; summary of the method: as §1
# [3] = Toxicity in ip dosed Kunming mouse assessed as mortality treated for 3 days measured after 17 days; format: organism-based; details: in vivo
# Mus musculus [4] = test: Toxicity in SAMP6 mouse assessed as pathological changes in kidney at 30 mg/kg/day, po after 3 months by histomorphology; format: organism-based; parameters: route oral; details: in vivo
# Summary of the method: (§2)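 SAMP6 mice, n = 5 per group, dosed orally at 30 mg/kg/day in 0.5% methylcellulose for 3 months. Heart, liver, spleen, lung and kidney harvested, weighed and examined histologically. Organ/body weight indexes, body weight, and 24 h water and food intake (g/g body weight) compared with vehicle controls.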
# Mus musculus [5] = test: Toxicity in SAMP6 mouse assessed as change in 24 hrs water consumption at 30 mg/kg/day, po after 3 months; format: organism-based; parameters: route oral; details: in vivo; summary of the method: as §2
# Mus musculus [6] = test: Induction of BMP2 expression in SAMP6 mouse osteoblast at 30 mg/kg/day, po after 3 months by immunohistochemical analysis; format: functional, organism-based; summary of the method: as §1
# Rattus norvegicus [7] = test: Toxicity in rat assessed as pathological changes in lung at 150 mg/kg/day, po after 3 months by histomorphology; format: organism-based; parameters: route oral; details: in vivo
# Summary of the method: (§3)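 Rats, n = 7, given oral doses of 150 mg/kg/day for 3 months. Heart, liver, spleen, lung and kidney examined histologically for pathological change.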
# Rattus norvegicus [8] = test: Induction of bone formation in ovariectomized rat assessed as increase in trabecular bone volume percentage at 15 mg/kg/day, po after 3 months; format: functional, organism-based; details: Trabecula
# Summary of the method: (§4)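 Female rats (205–235 g) randomized by body weight, n = 7 per group: sham, ovariectomized with vehicle, ovariectomized with raloxifene 5 mg/kg/day, and ovariectomized with compound at 7.5, 15 or 30 mg/kg/day. All dosing oral for 3 months. Undecalcified proximal tibia sections analysed by histomorphometry, with comparisons against the sham and ovariectomized groups.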
# Rattus norvegicus [9] = test: Prevention of bone loss in ovariectomized rat assessed as increase in number, thickness, area and connectivity of trabecula at 15 mg/kg/day, po after 3 months by histomorphometry Leica Qwin image analysis; format: functional, organism-based; summary of the method: as §4
# Mus musculus [10] = test: Induction of bone formation in SAMP6 mouse right femora assessed as trabecular formation surface percentage at 30 mg/kg/day, po measured after 3 months by bone histomorphometry; format: functional, Trabecula
# Summary of the method: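 SAMP6 mice, 5 months old, n = 5 per group (3 male, 2 female), randomized by initial BMD. Given compound in 0.5% methylcellulose by gavage daily for 3 months. Proximal third of the right femur fixed in 4% paraformaldehyde, cut as undecalcified sections, and scored by image analysis for histomorphometry.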
# Mus musculus [11] = test: Induction of bone mineral density in SAMP6 mouse assessed as spine BMD at 30 mg/kg/day, po measured first 2 months; format: functional, organism-based
# Summary of the method: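 SAMP6 mice, 5 months old, n = 5 per group, given compound in 0.5% methylcellulose by gavage daily. Dual-energy X-ray absorptiometry under pentobarbital anaesthesia (50 mg/kg ip), animals prone, at 0, 4, 8 and 12 weeks of treatment. Regions of interest were whole body, spine and left hind leg.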
# Rattus norvegicus [12] = test: Toxicity in rat assessed as pathological changes in liver at 150 mg/kg/day, po after 3 months by histomorphology; format: organism-based; parameters: route oral; details: in vivo; summary of the method: as §3
# Rattus norvegicus [13] = test: Induction of bone formation in ovariectomized rat assessed as increase in trabecular bone volume percentage at 30 mg/kg/day, po after 3 months; format: functional, organism-based; details: Trabecula; summary of the method: as §4
structure (smiles),measurement,setting,value
CC(=O)c1cc2ccccc2s1,Activity,Mus musculus [1],Active
same,Activity,Mus musculus [2],inactive
same,LD50 at 408 h,[3],> 1580 mg/kg
same,Activity,Mus musculus [4],Non-toxic
same,Activity,Mus musculus [5],Non-toxic
same,Activity,Mus musculus [6],Active
same,Activity,Rattus norvegicus [7],Non-toxic
same,Activity,Rattus norvegicus [8],Active
same,Activity,Rattus norvegicus [9],Active
same,Activity,Mus musculus [10],5.89%
same,Activity,Mus musculus [11],Active
same,Activity,Rattus norvegicus [12],Non-toxic
same,Activity,Rattus norvegicus [13],Active
